Laboratory results as given in PMC6911266 (Nature, 2019).
Changes are numbered by the printed parent chain. Like-named read-outs stand apart in the source and are kept apart here.

What was measured:
PfCRT 7G8+F145I [1] = target: T1, PfCRT 7G8+F145I (Plasmodium falciparum, UniProt W7FI62, F145I); assay: Equilibrium dialysis binding, PfCRT variant in nanodiscs; conditions: for Bmax, binding at pH 5.5 / Bmax, binding at pH 7.5: equilibrium dialysis
T1 sequence (W7FI62 1-424 F145I): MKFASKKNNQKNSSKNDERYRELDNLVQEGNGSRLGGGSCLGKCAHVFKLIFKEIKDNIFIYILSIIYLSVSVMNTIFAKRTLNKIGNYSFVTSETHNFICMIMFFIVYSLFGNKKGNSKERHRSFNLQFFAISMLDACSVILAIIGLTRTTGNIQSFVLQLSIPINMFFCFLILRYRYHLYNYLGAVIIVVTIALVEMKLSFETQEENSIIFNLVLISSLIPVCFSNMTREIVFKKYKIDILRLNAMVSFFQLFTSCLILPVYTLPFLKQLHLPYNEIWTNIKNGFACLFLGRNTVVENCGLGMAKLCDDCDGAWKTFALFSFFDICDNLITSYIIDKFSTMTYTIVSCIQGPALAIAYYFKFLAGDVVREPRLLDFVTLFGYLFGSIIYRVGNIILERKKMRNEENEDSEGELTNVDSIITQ

PfCRT WT (3D7) = target: T2, PfCRT WT (3D7) (Plasmodium falciparum, UniProt Q9N623); assay: Equilibrium dialysis binding, PfCRT variant in nanodiscs; conditions: for Bmax, binding at pH 5.5 / Bmax, binding at pH 7.5: equilibrium dialysis
T2 sequence (Q9N623 1-424): T1 sequence (W7FI62 1-424 F145I) with S72C, T76K, I145F, S220A, D326N, L356I
Procedure, shortened: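 Saturation binding of [3H]-CQ (1 Ci/mmol) or [3H]-PPQ (2.5 Ci/mmol) by equilibrium dialysis (12,000–14,000 MWCO) with 4.2 pmol PfCRT in POPG/MSP1D1 nanodiscs (BacMam, HEK293S GnTi- cells). Kd came from global non-linear regression, N=3.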

PfCRT 7G8 = target: T3, PfCRT 7G8 (Plasmodium falciparum, UniProt W7FI62); type: biochemical; conditions: for transport activity (in words): proteoliposomes
T3 sequence (W7FI62 1-424): T1 sequence (W7FI62 1-424 F145I) with I145F

PfCRT 7G8+F145I [2] = target: T1, PfCRT 7G8+F145I; assay: Transport; type: biochemical; conditions: for 1-min uptake, transport in proteoliposomes: 100 nM [3H]-drug, inwardly-directed pH gradient; for Vmax, transport in proteoliposomes: initial rates over 3 s, Michaelis-Menten fit; for transport activity (in words): proteoliposomes
PfCRT Dd2 = target: T4, PfCRT Dd2 (Plasmodium falciparum, UniProt Q9N623, A220S/I356T/K76T/M74I/N326S/N75E/Q271E/R371I); assay: Transport; type: biochemical; conditions: for transport activity (in words): proteoliposomes
T4 sequence (Q9N623 1-424 M74I/N75E/K76T/A220S/Q271E/N326S/I356T/R371I): T1 sequence (W7FI62 1-424 F145I) with S72C, M74I, N75E, I145F, Q271E, D326S, L356T, R371I

[3] = Uptake in control liposomes; type: biochemical; conditions: 100 nM [3H]-drug, liposomes without PfCRT
Procedure, shortened: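 Control liposomes lack PfCRT and are loaded with 100 mM KPi, pH 7.5, and 2 mM β-mercaptoethanol. They are diluted into 100 mM Tris/Mes, pH 5.5, with 100 nM [3H]-CQ (5.45 Ci/mmol) or [3H]-PPQ (15 Ci/mmol) for 1 min. Non-specific filter binding, measured as mock uptake without liposomes, is subtracted. Data come from 2 independent experiments, each with 4 technical replicates.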

[4] = test system: P. falciparum 7G8^7G8 parasite line; assay: Parasite drug susceptibility assay; type: cell-based, Plasmodium falciparum; conditions: Plasmodium falciparum, 7G8, 72 h
Procedure, shortened: (§1)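 Asynchronous asexual blood-stage parasites were seeded at 0.3% parasitemia and 1% hematocrit into 2-fold, 10-point test compound dilutions. Incubation was 72 h at 37°C under 5% O2/5% CO2/90% N2. Final parasitemia was read by flow cytometry. IC50 came from nonlinear regression, 4 independent assays in duplicate, with two-tailed Mann-Whitney U tests.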

[5] = test system: P. falciparum 7G8^7G8+C350R parasite line; assay: Parasite drug susceptibility assay; type: cell-based, Plasmodium falciparum; conditions: Plasmodium falciparum, 7G8, 72 h
Procedure, shortened: as §1

[6] = binding at pH 5.5, equilibrium dialysis, pH 5.5
[7] = binding at pH 7.5, equilibrium dialysis, pH 7.5
[8] = 100 nM [3H]-drug, 1 min, inwardly-directed pH gradient
[9] = initial rates over 3 s, Michaelis-Menten fit

With Clc1ccc2c(N3CCN(CCCN4CCN(c5ccnc6cc(Cl)ccc56)CC4)CC3)ccnc2c1 [PPQ, piperaquine] as the compound, how does the Kd (PfCRT 7G8+F145I [1]; [6]) read?
Its Kd is 220 ± 30 nM.

What about the Kd (PfCRT 7G8+F145I [1]; [7]) of the same compound?
Its Kd is 260 ± 30 nM.

What about the “Bmax, binding at pH 5.5” value (PfCRT 7G8+F145I [1]; pH 5.5) of the same compound?
The value was 0.38 ± 0.01 mol CQ/mol PfCRT.

What about the “Bmax, binding at pH 7.5” value (PfCRT 7G8+F145I [1]; pH 7.5) of the same compound?
The value was 0.42 ± 0.01 mol CQ/mol PfCRT.

And the “fold increase in Kd compared with 7G8 parental isoform” value (PfCRT 7G8+F145I [1]; pH 5.5)?
The value was ~ 2 fold.

And the Kd (PfCRT WT (3D7))?
The Kd was 260 ± 40 nM.

And the “Bmax, binding at pH 5.5” value (PfCRT WT (3D7))?
The value was 0.38 ± 0.02 mol CQ/mol PfCRT.

What about the “Bmax, binding at pH 7.5” value (PfCRT WT (3D7)) of the same compound?
The value was 0.40 ± 0.02 mol CQ/mol PfCRT.

What about the “transport activity (in words)” value (PfCRT 7G8) of the same compound?
The value was “Minimal”.

And the “transport activity (in words)” value (PfCRT 7G8; listed as [^3H]-PPQ)?
The value was “no detectable”.

And the “1-min uptake, transport in proteoliposomes” value (PfCRT 7G8+F145I [2])?
The value was 1.41 ± 0.12 nmol/mg.

And the “Vmax, transport in proteoliposomes” value (PfCRT 7G8+F145I [2])?
The value was 109.30 ± 7.27 nmol/mg/min.

And the “transport activity (in words)” value (PfCRT 7G8+F145I [2])?
Its value is “substantially increased”.

What about the “transport activity (in words)” value (PfCRT Dd2) of the same compound?
The value was “Minimal”.

What about the “1-min uptake in control liposomes” value [3] of the same compound?
Its value is 0.09 ± 0.01 nmol/mg.

And the IC50 [4]?
The IC50 was 21.4 ± 1 nM.

And the IC50 [5]?
Its IC50 is 29.5 ± 1.6 nM.

Which results are given for CCN(CC)CCCC(C)Nc1ccnc2cc(Cl)ccc12 (centres unmarked) [CQ, chloroquine]?
Kd (PfCRT 7G8+F145I [1]; [6]): 240 ± 60 nM; Kd (PfCRT 7G8+F145I [1]; [7]): 290 ± 50 nM; Bmax, binding at pH 5.5 (PfCRT 7G8+F145I [1]; pH 5.5): 0.39 ± 0.03 mol CQ/mol PfCRT; Bmax, binding at pH 7.5 (PfCRT 7G8+F145I [1]; pH 7.5): 0.43 ± 0.02 mol CQ/mol PfCRT; Kd (PfCRT WT (3D7)): 280 ± 40 nM; Bmax, binding at pH 5.5 (PfCRT WT (3D7)): 0.40 ± 0.02 mol CQ/mol PfCRT; Bmax, binding at pH 7.5 (PfCRT WT (3D7)): 0.42 ± 0.02 mol CQ/mol PfCRT; 1-min uptake, transport in proteoliposomes (PfCRT 7G8; [8]): 3.14 ± 0.50 nmol/mg; catalytic turnover number (kcat) (PfCRT 7G8; from Vmax, assuming full activity of reconstituted PfCRT 7G8): ~ 0.2 s^−1; Vmax, transport in proteoliposomes (PfCRT 7G8; [9]): 92.2 ± 4.9 nmol/mg/min; time course of uptake (in words) (PfCRT 7G8; pH gradient 5.5–7.5 and membrane potential (valinomycin)): maximal within one minute; transport activity (in words) (PfCRT 7G8): robust transport activity; 1-min uptake, transport in proteoliposomes (PfCRT 7G8+F145I [2]): 0.24 ± 0.05 nmol/mg; Vmax, transport in proteoliposomes (PfCRT 7G8+F145I [2]): 63.01 ± 3.57 nmol/mg/min; transport activity (in words) (PfCRT 7G8+F145I [2]): reduced uptake; 1-min uptake, transport in proteoliposomes (PfCRT Dd2; [8]): 3.33 ± 0.22 nmol/mg; Vmax, transport in proteoliposomes (PfCRT Dd2; [9]): 91.37 ± 2.79 nmol/mg/min; transport activity (in words) (PfCRT Dd2): robust transport activity; 1-min uptake in control liposomes [3]: 0.12 ± 0.02 nmol/mg; IC50 [4]: 83 ± 7.5 nM; IC50 [5]: 6.9 ± 0.3 nM
